Experimental data reported in ChEMBL document CHEMBL4627320, “Discovery of CRBN E3 Ligase Modulator CC-92480 for the Treatment of Relapsed and Refractory Multiple Myeloma” (J Med Chem, 2020).
pEC50, pIC50: −log10 of the molar value. The source made the active and inactive calls. The calls are words filed in the database; no cut-off is given here.

Legend:
[1] = Antiproliferative activity against lenalidomide-resistant human H929-R10-1 cells incubated for 5 days by CellTiter-Glo assay; assay type: functional; conditions: 120 h
Summary of the method: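 H929 R10-1 cells kept in log phase at 37°C, 5% CO₂, and plated at 5000 cells/well. Compounds were added as 10-point duplicate curves starting at 10µM with 1:3 dilutions, in 0.1% DMSO, final volume 40µl. Plates were incubated for 5 days. Viability was read by CellTiter-Glo luminescence after 1 h at room temperature in the dark. IC50 is the mean of ≥3 separate determinations.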

[2] = molecular target: Protein cereblon/Zinc finger protein Aiolos (Homo sapiens, UniProt Q96SW2+Q9UKT9); assay: Induction of CRBN-mediated pLOC-ePL-tagged aiolos (unknown origin) degradation in human DF15 cells assessed as minimum protein remaining incubated for 4 hrs by luminescence based beta-galactosidase enzyme fragmentation complementation assay; assay type: cell-based
[3] = molecular target: Protein cereblon/Eukaryotic peptide chain release factor GTP-binding subunit ERF3A (Homo sapiens, UniProt P15170+Q96SW2); assay: Induction of CRBN-mediated pLOC-ePL-tagged GSPT1 (unknown origin) degradation in human DF15 cells assessed as minimum protein remaining incubated for 4 hrs by luminescence based beta-galactosidase enzyme fragmentation complementation assay; assay type: cell-based
[4] = molecular target: Protein cereblon/DNA damage-binding protein 1 (Homo sapiens, UniProt Q96SW2); assay: Displacement of Cy5-conjugated CELMoD from N-terminal 6-His tagged CRBN (1 to 442 residues) (unknown origin)/DDB1 (1 to 1140 residues) (unknown origin) incubated for 10 mins by FRET assay; assay type: protein assay
[5] = test system: PBMC; assay: Cytotoxicity against PBMC (unknown origin); assay type: cell-based
[6] = molecular target: Adrenergic receptor alpha-1 (Homo sapiens) (UniProt P35348+P25100+P35368); assay: Inhibition of adrenergic receptor alpha1 (unknown origin) at 10 uM relative to control; assay type: protein assay
[7] = molecular target: T1, D(2) dopamine receptor (Homo sapiens, UniProt P14416); assay: Inhibition of D2S (unknown origin) at 10 uM relative to control
[8] = molecular target: T1, D(2) dopamine receptor; assay: Agonist activity at D2S (unknown origin)
[9] = molecular target: D(2) dopamine receptor (Rattus norvegicus) (UniProt P61169); assay: In vivo agonist activity at D2S in rat assessed as suppression of gut motility administered daily for 7 days; assay type: functional, organism-based
[10] = Drug metabolism in assay cell medium assessed as compound racemization measured within 24 hrs; assay type: physicochemical
Summary of the method: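 Compound held in the same cell medium used for the H929 R10-1 antiproliferation assay; enantiomer levels followed by chiral monitoring over 24 h.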

[11] = Solubility of the compound; assay type: physicochemical

pEC50 [2] | pEC50 [3] | inhibition [6] [%] | inhibition [7] [%] | Drug metabolism [10] | solubility [11] [µg/mL] | SMILES | pIC50 [1] | pIC50 [4] | Activity [5] | pEC50 [8] | Activity [9]
8.82 | < 5.00 |  |  |  |  | O=C1CCC(N2Cc3c(NCc4ccc(CN5CCN(c6ccc(F)cc6F)CC5)cc4)cccc3C2=O)C(=O)N1 (stereo unspecified) | 7.58 | 6.71 |  |  | 
10.00 | < 5.00 |  |  |  |  | O=C1CCC(N2Cc3c(OCc4ccc(CN5CCN(c6ccccc6)CC5)cc4)cccc3C2=O)C(=O)N1 (stereo unspecified) | 8.68 |  | Non-Toxic |  | 
9.00 |  | 92.1 | 100 |  |  | N#Cc1cccnc1N1CCN(Cc2ccc(COc3cccc4c3CN(C3CCC(=O)NC3=O)C4=O)cc2)CC1 (stereo unspecified) | 7.25 |  |  |  | 
9.30 |  |  |  | Metabolite_Detected |  | O=C1CC[C@@H](N2Cc3c(OCc4ccc(CN5CCN(c6ccc(F)cc6F)CC5)cc4)cccc3C2=O)C(=O)N1 | 8.37 | 5.94 |  |  | 
9.00 |  | 40.4 | 78.4 |  |  | CC1CCN(Cc2ccc(COc3cccc4c3CN(C3CCC(=O)NC3=O)C4=O)cc2)CC1 (stereo unspecified) | 7.45 |  |  |  | 
9.40 |  | 25.2 | 32.9 |  |  | NC(=O)c1ccc(N2CCN(Cc3ccc(COc4cccc5c4CN(C4CCC(=O)NC4=O)C5=O)cc3)CC2)cn1 (stereo unspecified) | 8.46 |  |  |  | 
9.52 | < 5.00 |  |  |  |  | O=C1CCC(N2Cc3c(OCc4ccc(CN5CCN(c6c(F)cccc6F)CC5)cc4)cccc3C2=O)C(=O)N1 (stereo unspecified) | 8.40 |  | Non-Toxic |  | 
10.00 |  | 33.7 | 7.9 |  | < 7 | O=C1CCC(N2Cc3c(OCc4ccc(C(=O)N5CCN(c6ccc(Cl)cc6)CC5)cc4)cccc3C2=O)C(=O)N1 (stereo unspecified) | 8.21 |  |  |  | 
9.52 |  |  |  |  |  | CC(C)N1CCN(Cc2ccc(COc3cccc4c3CN(C3CCC(=O)NC3=O)C4=O)cc2)CC1 (stereo unspecified) | 7.45 |  |  |  | 
9.15 |  | 97.7 | 90.8 |  |  | O=C1CCC(N2Cc3c(OCc4ccc(CN5CCN(c6ccc(F)cn6)CC5)cc4)cccc3C2=O)C(=O)N1 (stereo unspecified) | 8.13 |  |  |  | 
10.00 | < 5.00 | 102 | 99.1 |  |  | O=C1CCC(N2Cc3c(OCc4ccc(CN5CCN(c6ccc(F)cc6F)CC5)cc4)cccc3C2=O)C(=O)N1 (racemic) | 8.77 | 6.30 to 7.26 | Non-Toxic | 7.80 | Active
8.52 |  |  |  |  |  | CN1CCN(Cc2ccc(COc3cccc4c3CN(C3CCC(=O)NC3=O)C4=O)cc2)CC1 (stereo unspecified) | 6.29 |  |  |  | 
8.48 | < 5.00 |  |  |  |  | O=C1CCC(N2C(=O)c3cccc(OCc4ccc(CN5CCN(c6ccc(Cl)cc6Cl)CC5)cc4)c3C2=O)C(=O)N1 (stereo unspecified) | 6.77 | 6.06 |  |  | 
< 5.00 | < 5.00 |  |  |  |  | CN1C(=O)CCC(N2Cc3c(OCc4ccc(CN5CCN(c6ccc(F)cc6F)CC5)cc4)cccc3C2=O)C1=O (stereo unspecified) | 6.20 | 4.55 |  |  | 
8.68 | < 5.00 |  |  |  |  | O=C1CCC(N2C(=O)c3cccc(OCc4ccc(CN5CCN(c6ccc(F)cc6)CC5)cc4)c3C2=O)C(=O)N1 (stereo unspecified) | 6.84 | 6.49 |  |  | 
9.30 | < 5.00 |  |  |  |  | COc1ccc(N2CCN(Cc3ccc(COc4cccc5c4CN(C4CCC(=O)NC4=O)C5=O)cc3)CC2)cc1 (stereo unspecified) | 8.15 |  | Non-Toxic |  | 
10.00 |  | 70.3 | 0.4 |  | < 7 | O=C1CCC(N2Cc3c(OCc4ccc(C(=O)N5CCN(c6ccc(F)cc6F)CC5)cc4)cccc3C2=O)C(=O)N1 (stereo unspecified) | 8.31 |  |  |  | 
8.62 | < 5.00 |  |  |  |  | O=C1CCC(N2C(=O)c3cccc(OCc4ccc(CN5CCN(c6ccc(F)cc6F)CC5)cc4)c3C2=O)C(=O)N1 (stereo unspecified) | 6.80 | 6.30 |  |  | 

SMILES | pEC50 [2] | pEC50 [3] | inhibition [6] [%] | inhibition [7] [%] | Drug metabolism [10] | solubility [11] [µg/mL] | pIC50 [1] | pIC50 [4] | Activity [5] | pEC50 [8] | Activity [9]
N#Cc1ccc(N2CCN(Cc3ccc(COc4cccc5c4CN(C4CCC(=O)NC4=O)C5=O)cc3)CC2)c(F)c1 (stereo unspecified) | 10.00 |  | 67 | 54.5 |  |  | 8.77 |  |  | < 5.00 | inactive
